We go through nine molecules from ChEMBL document CHEMBL4680238, “Novel octapeptide-DTX prodrugs targeting MMP-7 as effective agents for the treatment of colorectal cancer with lower systemic toxicity” (Eur J Med Chem, 2020).

Series [1] is described as follows: Half life of compound in PBS buffer at pH 7.4 at 50 ug/ml up to 72 hrs by RP-HPLC analysis. The series is classed as physicochemical. Particulars: dose 50 µg/ml.
Series [2] concerns HCT-116. Nature of the series: Cytotoxicity against human HCT-116 cells assessed as reduction in cell viability after 48 hrs by MTT assay. The series is classed as functional, cell-based. Particulars: HCT-116, 48 h. The procedure, abridged: (§1)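 Cells seeded at 5000/well and precultured 1 day. HCT116 grown in McCoy's 5A + 10% FBS; SW620 and HEK293 in DMEM + 10% FBS; CCD18Co in DMEM + 15% FBS. Compounds from 0.1 M DMSO stocks were tested at 10^-10 to 10^-4 mol/L in sixplicate: HCT116 and HEK293 for 48 h, SW620 and CCD18Co for 72 h, at 37 °C, 5% CO2. MTT (5 mg/mL) added for 4 h, then A570 read; IC50 estimated.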
On the technique in general: Formazan colour is commonly taken as a measure of viable cells.

The subject of series [3] is CCD-18Co. Nature of the series: Cytotoxicity against human CCD-18Co cells assessed as reduction in cell viability after 72 hrs by MTT assay. Type of series: cell-based. Put shortly:
as §1

For series [4], the system named is HEK293. In words: Cytotoxicity against HEK293 cells assessed as reduction in cell viability after 48 hrs by MTT assay. The series is classed as cell-based. Particulars: Homo sapiens, HEK293, 48 h. The procedure, abridged: as §1
Series [5] is described as follows: Half life in Sprague-Dawley rat plasma t 50 ug/ml up to 72 hrs by RP-HPLC analysis. Type of series: ADME, cell-free. Conditions: dose 50 µg/ml.
The test system of series [6] is SW-620. Nature of the series: Cytotoxicity against human SW-620 cells assessed as reduction in cell viability after 72 hrs by MTT assay. Type of series: functional, cell-based. Particulars: SW-620, 72 h. Put shortly: as §1
Series [7] concerns HCT-116. Nature of the series: Antitumour activity against human HCT-116 cells xenografted in BALB/c nude mouse assessed as tumour growth inhibition at 5 mg/kg, ip administered once for every 7 days for 14 days relative to control. Particulars: HCT-116, ip, 336 h, time 14 day, read-out: TGI. Type of series: functional. The procedure, abridged:
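Male BALB/c nude mice received s.c. HCT116 cells (2 × 10^6 in 0.2 mL PBS). Once tumours reached 100-200 mm3, mice were randomized into groups of six. Dosing was ip, 0.1 mL/10 g, once every 7 days, in DMSO 0.5%/castor oil 5%/ethanol 5%/saline 89.5%; vehicle controls got solvent. Caliper volume V = L×W²×0.52 read every 2-3 days. Tumours excised and weighed on day 14.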
(Xenograft models place foreign cells or tissue in a host animal.)

Residues, ends and D or L forms follow the SMILES beside them. *: point of attachment. X2 = CC(=O)O[C@@]12CO[C@@H]1C[C@H](O)[C@@]1(C)C(=O)[C@H](O)C3=C(C)[C@@H](OC(=O)[C@H](OC(=O)OCc4ccc(N*)cc4)[C@@H](NC(=O)OC(C)(C)C(F)(F)F)c4ccccc4)C[C@@](O)([C@@H](OC(=O)c4cccc(F)c4)[C@H]21)C3(C)C; X1 = CC(=O)O[C@@]12CO[C@@H]1C[C@H](O)[C@@]1(C)C(=O)[C@H](O)C3=C(C)[C@@H](OC(=O)[C@H](OC(=O)OCc4ccc(N*)cc4)[C@@H](NC(=O)OC(C)(C)C)c4ccccc4)C[C@@](O)([C@@H](OC(=O)c4ccccc4)[C@H]21)C3(C)C; Fmoc = O=C(OCC1c2ccccc2-c2ccccc21)* A value given as a limit tells only on which side of the number the result lay.

The half-life is how long it takes for the measured level to halve. What is called IC50 is the concentration needed to halve the response being measured. On to `CC(=O)NCC(=O)N1CCC[C@H]1C(=O)N[C@@H](CCC(N)=O)C(=O)NCC(=O)N[C@@H](CC(C)C)C(=O)N[C@@H](C)C(=O)NCC(=O)N[C@@H](CCC(N)=O)C(=O)N[C@@H](CC(C)C)C(=O)Nc1ccc(COC(=O)O[C@@H](C(=O)O[C@H]2C[C@@]3(O)[C@@H](OC(=O)c4ccccc4)[C@@H]4[C@]5(OC(C)=O)CO[C@@H]5C[C@H](O)[C@@]4(C)C(=O)[C@H](O)C(=C2C)C3(C)C)[C@@H](NC(=O)OC(C)(C)C)c2ccccc2)cc1` (Ac-GPQGLAGQL-X1), for which the half-life at 50 ug/ml is 35.1 h in series [1] and 14 h in series [5]. The IC50 in series [2] is 0.0052 µM; in series [3], > 200 µM; in series [4], 165 µM; in series [6], 21.9 µM.
With `CC[C@H](C)[C@H](NC(=O)CNC(=O)[C@H](CCSC)NC(=O)[C@@H]1CCCN1C(=O)CNC(C)=O)C(=O)N[C@@H](C)C(=O)NCC(=O)N[C@@H](CCC(N)=O)C(=O)N[C@@H](CC(C)C)C(=O)Nc1ccc(COC(=O)O[C@@H](C(=O)O[C@H]2C[C@@]3(O)[C@@H](OC(=O)c4cccc(F)c4)[C@@H]4[C@]5(OC(C)=O)CO[C@@H]5C[C@H](O)[C@@]4(C)C(=O)[C@H](O)C(=C2C)C3(C)C)[C@@H](NC(=O)OC(C)(C)C(F)(F)F)c2ccccc2)cc1` (Ac-GPMGIAGQL-X2), the half-life at 50 ug/ml in series [1] is > 72 h; in series [5] it was 24 h. Also, the IC50 in series [2] is 0.0209 µM; in series [3], > 200 µM; in series [4], 21.3 µM; in series [6], > 200 µM.
For `CC[C@H](C)[C@H](NC(=O)CNC(=O)[C@H](CC(C)C)NC(=O)[C@@H]1CCCN1C(=O)CNC(=O)OCC1c2ccccc2-c2ccccc21)C(=O)N[C@@H](C)C(=O)NCC(=O)N[C@@H](CCC(N)=O)C(=O)N[C@@H](CC(C)C)C(=O)Nc1ccc(COC(=O)O[C@@H](C(=O)O[C@H]2C[C@@]3(O)[C@@H](OC(=O)c4cccc(F)c4)[C@@H]4[C@]5(OC(C)=O)CO[C@@H]5C[C@H](O)[C@@]4(C)C(=O)[C@H](O)C(=C2C)C3(C)C)[C@@H](NC(=O)OC(C)(C)C(F)(F)F)c2ccccc2)cc1` (Fmoc-GPLGIAGQL-X2), the half-life at 50 ug/ml in series [1] was > 72 h; in series [5] it was 47.8 h. Besides, the IC50 in series [2] is 0.439 µM; in series [3], > 200 µM; in series [4], 38.3 µM; in series [6], 0.21 µM.
Regarding `CC[C@H](C)[C@H](NC(=O)CNC(=O)[C@H](CC(C)C)NC(=O)[C@@H]1CCCN1C(=O)CNC(=O)OCC1c2ccccc2-c2ccccc21)C(=O)N[C@@H](C)C(=O)NCC(=O)N[C@@H](CCC(N)=O)C(=O)N[C@@H](CC(C)C)C(=O)Nc1ccc(COC(=O)O[C@@H](C(=O)O[C@H]2C[C@@]3(O)[C@@H](OC(=O)c4ccccc4)[C@@H]4[C@]5(OC(C)=O)CO[C@@H]5C[C@H](O)[C@@]4(C)C(=O)[C@H](O)C(=C2C)C3(C)C)[C@@H](NC(=O)OC(C)(C)C)c2ccccc2)cc1` (Fmoc-GPLGIAGQL-X1), the results for the half-life at 50 ug/ml in series [1] and in series [5] were > 72 h and 35.9 h, respectively. Further, the IC50 in series [2] is 0.0098 µM; in series [3], > 200 µM; in series [4], 15.2 µM; in series [6], 1.01 µM.
With `CC(=O)NCC(=O)N1CCC[C@H]1C(=O)N[C@@H](CCC(N)=O)C(=O)NCC(=O)N[C@@H](CC(C)C)C(=O)N[C@@H](C)C(=O)NCC(=O)N[C@@H](CCC(N)=O)C(=O)N[C@@H](CC(C)C)C(=O)Nc1ccc(COC(=O)O[C@@H](C(=O)O[C@H]2C[C@@]3(O)[C@@H](OC(=O)c4cccc(F)c4)[C@@H]4[C@]5(OC(C)=O)CO[C@@H]5C[C@H](O)[C@@]4(C)C(=O)[C@H](O)C(=C2C)C3(C)C)[C@@H](NC(=O)OC(C)(C)C(F)(F)F)c2ccccc2)cc1` (Ac-GPQGLAGQL-X2), the half-life at 50 ug/ml in series [1] was 48.3 h; in series [5], 24.1 h. Moreover, the IC50 in series [2] is 0.0257 µM; in series [3], > 200 µM; in series [4], 6.17 µM; in series [6], > 200 µM.
Turning to `O=c1[nH]cc(F)c(=O)[nH]1` [FLUOROURACIL], the inhibition in vivo at 5 mg/kg in series [7] came out at 11.4%. The IC50 was 26 µM in series [2], > 200 µM in series [3], 79.3 µM in series [4] and 6.96 µM in series [6].
On to `CC[C@H](C)[C@H](NC(=O)[C@H](C)NC(=O)[C@H](CCC(N)=O)NC(=O)[C@@H]1CCCN1C(=O)CNC(C)=O)C(=O)N[C@@H](C)C(=O)NCC(=O)N[C@@H](CCC(N)=O)C(=O)N[C@@H](CC(C)C)C(=O)Nc1ccc(COC(=O)O[C@@H](C(=O)O[C@H]2C[C@@]3(O)[C@@H](OC(=O)c4ccccc4)[C@@H]4[C@]5(OC(C)=O)CO[C@@H]5C[C@H](O)[C@@]4(C)C(=O)[C@H](O)C(=C2C)C3(C)C)[C@@H](NC(=O)OC(C)(C)C)c2ccccc2)cc1` (Ac-GPQAIAGQL-X1), for which the figures for the half-life at 50 ug/ml in series [1] and in series [5] were > 72 h and 12 h, respectively. Moreover, the IC50 in series [2] is 0.0113 µM; in series [3], > 200 µM; in series [4], 106 µM; in series [6], > 200 µM.
For `CC[C@H](C)[C@H](NC(=O)CNC(=O)[C@H](CCSC)NC(=O)[C@@H]1CCCN1C(=O)CNC(C)=O)C(=O)N[C@@H](C)C(=O)NCC(=O)N[C@@H](CCC(N)=O)C(=O)N[C@@H](CC(C)C)C(=O)Nc1ccc(COC(=O)O[C@@H](C(=O)O[C@H]2C[C@@]3(O)[C@@H](OC(=O)c4ccccc4)[C@@H]4[C@]5(OC(C)=O)CO[C@@H]5C[C@H](O)[C@@]4(C)C(=O)[C@H](O)C(=C2C)C3(C)C)[C@@H](NC(=O)OC(C)(C)C)c2ccccc2)cc1` (Ac-GPMGIAGQL-X1), the half-life at 50 ug/ml is > 72 h in series [1] and 23.9 h in series [5]. The IC50 was 0.0072 µM in series [2], > 200 µM in series [3], 11 µM in series [4] and 1.14 µM in series [6].
Regarding `CC[C@H](C)[C@H](NC(=O)[C@H](C)NC(=O)[C@H](CCC(N)=O)NC(=O)[C@@H]1CCCN1C(=O)CNC(C)=O)C(=O)N[C@@H](C)C(=O)NCC(=O)N[C@@H](CCC(N)=O)C(=O)N[C@@H](CC(C)C)C(=O)Nc1ccc(COC(=O)O[C@@H](C(=O)O[C@H]2C[C@@]3(O)[C@@H](OC(=O)c4cccc(F)c4)[C@@H]4[C@]5(OC(C)=O)CO[C@@H]5C[C@H](O)[C@@]4(C)C(=O)[C@H](O)C(=C2C)C3(C)C)[C@@H](NC(=O)OC(C)(C)C(F)(F)F)c2ccccc2)cc1` (Ac-GPQAIAGQL-X2), the half-life at 50 ug/ml in series [1] was > 72 h; in series [5], 24 h. The IC50 was 0.0054 µM in series [2], > 200 µM in series [3], 94.1 µM in series [4] and 0.65 µM in series [6].
